In ChEMBL document CHEMBL3102834, “Discovery of 5-substituted pyrrolo[2,3-d]pyrimidine antifolates as dual-acting inhibitors of glycinamide ribonucleotide formyltransferase and 5-aminoimidazole-4-carboxamide ribonucleotide formyltransferase in de novo purine nucleotide biosynthesis: implications of inhibiting …” (J Med Chem, 2013):
The source made the active and inactive calls. The calls are words filed in the database; no cut-off is given here.

What was measured:
R2 [1] = assay: Cytotoxicity against chinese hamster R2 cells expressing human PCFT4 after 96 hrs by CellTitre-Blue fluorescence assay; type: functional, cell-based, Cricetulus griseus; conditions: R2, 96 h
[2] = Cytotoxicity against chinese hamster R2(VC) cells after 96 hrs by CellTitre-Blue fluorescence assay; type: functional, cell-based; conditions: Cricetulus griseus
Procedure, shortened: (§1)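 CHO sublines were grown in FF-RPMI/DFBS; transfectants were maintained with G418. Cells were exposed to antifolate (0–1 μM) for 96 h at 37 °C with 2 nM LCV (RT16) or 25 nM LCV (R2/PCFT4). PC43-10 cells were grown in standard RPMI1640/DFBS instead. FRα specificity was tested by adding 200 nM folic acid. Viable cells were read by CellTiter-Blue fluorescence (ex 560/em 590), and IC50 was taken from dose–response curves; means of 3–10 experiments.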

[3] = Cytotoxicity against chinese hamster RT16 cells expressing human FRalpha after 96 hrs by CellTitre-Blue fluorescence assay in presence of folic acid; type: functional, cell-based; conditions: Cricetulus griseus, RT16, 96 h; procedure, shortened: as §1
R2 [4] = assay: Cytotoxicity against chinese hamster R2 cells after 96 hrs by CellTitre-Blue fluorescence assay; conditions: Cricetulus griseus, R2, 96 h
[5] = target: Folate receptor alpha (Homo sapiens) (UniProt P15328); assay: Displacement of [3H]folic acid from human FRalpha expressed in chinese hamster RT16 cells after 15 mins by scintillation counting analysis; type: cell-based
Procedure, shortened: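 FRα-expressing RT16 CHO cells (~1.5 × 10^6) were grown as monolayers. Bound folates were stripped with ice-cold acetate buffer (pH 3.5), then neutralised with HEPES-buffered saline (pH 7.4). Cells were then competed with [3H]folic acid against graded unlabelled ligand. Bound label read by scintillation, normalised to Folin-phenol protein (pmol/mg). Relative affinity = inverse molar ratio for 50% displacement, folic acid set at 1. Three experiments.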

KB [6] = assay: Cytotoxicity against human KB cells at 1 mM after 96 hrs by CellTitre-Blue fluorescence assay; type: functional; conditions: read-out: GI
Procedure, shortened: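 KB cells were exposed for 96 h at 37 °C to metformin (0–10 mM) or AICA (0–2 mM) in FF-RPMI/DFBS with 2 nM LCV. Growth was read by CellTiter-Blue fluorescence relative to drug-free cells.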

[7] = target: Bifunctional purine biosynthesis protein ATIC (Homo sapiens) (UniProt P31939); assay: Inhibition of AICARFTase in human KB cells assessed as phosphorylated AMPK at 1 mM after 48 hrs by Western blot analysis; type: cell-based
Procedure, shortened: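 KB cells were treated for 48 h with 10 μM thymidine, or with AMPK activators (metformin 10 mM, AICA 1 mM, AICAR 1 mM) against a water/DMSO vehicle. Cells were sonicated in 10 mM Tris-HCl pH 7.0 with protease/phosphatase inhibitors. 90 μg protein was run on 4–20% SDS gels and blotted for phospho-AMPK, total AMPK and β-actin, with infrared detection.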

KB [8] = assay: Cytotoxicity against human KB cells expressing human RFC/FRalpha/PCFT after 96 hrs by CellTitre-Blue fluorescence assay in presence of adenosine; type: functional, cell-based
Procedure, shortened: (§2)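 KB cells were grown in FF-RPMI with DFBS and 2 nM LCV, exposed to antifolate (0–1 μM) for 96 h at 37 °C, and read by CellTiter-Blue fluorescence. IC50 was taken from dose–response curves relative to untreated cells. Protection arms added adenosine 60 μM, thymidine 10 μM, AICA 320 μM, or folic acid 200 nM. Means of 3–10 experiments.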

KB [9] = assay: Cytotoxicity against human KB cells expressing human RFC/FRalpha/PCFT after 96 hrs by CellTitre-Blue fluorescence assay in presence of AICA; type: functional, cell-based; procedure, shortened: as §2
KB [10] = assay: Cytotoxicity against human KB cells expressing human RFC/FRalpha/PCFT after 96 hrs by CellTitre-Blue fluorescence assay in presence of thymidine; type: functional, cell-based; procedure, shortened: as §2
[11] = Cytotoxicity against chinese hamster PC43-10 cells expressing human RFC after 96 hrs by CellTitre-Blue fluorescence assay; type: functional, cell-based; conditions: Cricetulus griseus, PC43-10, 96 h; procedure, shortened: as §1

Sequence of Bifunctional purine biosynthesis protein ATIC (Homo sapiens) (P31939 whole entry, looked up): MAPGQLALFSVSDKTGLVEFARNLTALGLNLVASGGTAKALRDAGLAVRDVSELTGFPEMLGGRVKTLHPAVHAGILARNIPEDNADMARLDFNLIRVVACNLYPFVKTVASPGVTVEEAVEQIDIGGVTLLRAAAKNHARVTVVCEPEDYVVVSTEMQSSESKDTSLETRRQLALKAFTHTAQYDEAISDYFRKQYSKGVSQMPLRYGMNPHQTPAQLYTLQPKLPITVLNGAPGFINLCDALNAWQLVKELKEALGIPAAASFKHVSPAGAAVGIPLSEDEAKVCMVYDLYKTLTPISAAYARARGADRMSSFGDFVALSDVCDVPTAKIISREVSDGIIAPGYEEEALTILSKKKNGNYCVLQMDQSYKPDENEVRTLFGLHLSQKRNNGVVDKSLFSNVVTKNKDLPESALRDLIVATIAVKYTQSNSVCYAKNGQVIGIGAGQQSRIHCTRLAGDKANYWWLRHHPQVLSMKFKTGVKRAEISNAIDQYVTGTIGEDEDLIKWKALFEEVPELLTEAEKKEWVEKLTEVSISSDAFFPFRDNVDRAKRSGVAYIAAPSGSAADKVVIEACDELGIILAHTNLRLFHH
Sequence of Folate receptor alpha (Homo sapiens) (P15328 25-234 limits assumed): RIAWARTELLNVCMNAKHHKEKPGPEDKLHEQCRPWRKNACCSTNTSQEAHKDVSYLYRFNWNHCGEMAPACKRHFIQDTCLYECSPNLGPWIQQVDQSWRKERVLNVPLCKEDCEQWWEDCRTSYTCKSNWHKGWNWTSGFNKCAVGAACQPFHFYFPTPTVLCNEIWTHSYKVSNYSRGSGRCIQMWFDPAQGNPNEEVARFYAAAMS

SMILES | IC50 (R2 [1]) [nM] | IC50 [2] [nM] | IC50 (R2 [4]) [nM] | further results
Nc1nc2[nH]c(CCCCCCc3ccc(C(=O)N[C@@H](CCC(=O)O)C(=O)O)cc3)cc2c(=O)[nH]1 | > 1000 | > 1000 |  | 
Nc1nc2[nH]cc(Cc3ccc(C(=O)N[C@@H](CCC(=O)O)C(=O)O)cc3)c2c(=O)[nH]1 | > 1000 | > 1000 | > 1000 | IC50 [3]: > 1000 nM
CN(Cc1cnc2nc(N)nc(N)c2n1)c1ccc(C(=O)N[C@@H](CCC(=O)O)C(=O)O)cc1 [METHOTREXATE] |  | > 1000 |  | inhibition [5]: inactive
NC(=O)c1[nH]cnc1N |  |  |  | inhibition of growth at 1000 µM (KB [6]): 20%; inhibition [7]: inactive
Nc1nc2c(c(=O)[nH]1)C[C@@H](CCc1ccc(C(=O)N[C@@H](CCC(=O)O)C(=O)O)cc1)CN2 [LOMETREXOL] |  | > 1000 |  | 
Nc1nc2[nH]cc(CCCCCc3ccc(C(=O)N[C@@H](CCC(=O)O)C(=O)O)cc3)c2c(=O)[nH]1 | > 1000 | > 1000 | > 1000 | Activity (KB [8]): inactive; Activity (KB [9]): inactive; IC50 [3]: > 1000 nM; Activity (KB [10]): Active
Nc1nc2[nH]c(CCCc3ccc(C(=O)N[C@@H](CCC(=O)O)C(=O)O)cc3)cc2c(=O)[nH]1 |  | > 1000 | > 1000 | IC50 [11]: 649 nM
